Measured values of several laboratories.
Protocols differ between the studies behind these lines.
BCHE: Cholinesterase (BCHE, Equus caballus, UniProt P81908)
PTGS1: Prostaglandin G/H synthase 1 (PTGS1, Ovis aries, UniProt P05979)
AGTR2: Type-2 angiotensin II receptor (AGTR2, Homo sapiens, UniProt P50052)

SMILES	target	test	conditions	inhibition [%]
COc1cc2c(cc1OC)C(=O)N(CC1CCN(Cc3cccnc3)CC1)C2	BCHE	enzyme activity, inhibitor, Ellman	1 µM	2.7
Cc1ccc(-c2nc3ccccc3s2)c(-c2ccc(O)cc2)c1	PTGS1	enzyme activity, inhibitor, absorbance	10 µM	8.4
COc1cc2c(cc1OC)C(=O)N(Cc1cccnc1)C2	BCHE	enzyme activity, inhibitor, Ellman	1 µM	-12.2
Nc1ccc(-c2ccccc2)c(-c2nc3ccccc3s2)c1	PTGS1	enzyme activity, inhibitor, absorbance	10 µM	59.1
O=C(Nc1cccnn1)N1CCN([C@@H]2CCOc3cc(C(F)(F)F)ccc32)CC1	AGTR2	cell-free assay	20 µM	0
COc1cc2c(cc1OC)C(=O)N(CC1CCN(Cc3cccc(C)n3)CC1)C2	BCHE	enzyme activity, inhibitor, Ellman	1 µM	3.4
NS(=O)(=O)c1ccc(-c2ncccc2-c2nc3ccccc3s2)cc1	PTGS1	enzyme activity, inhibitor, absorbance	10 µM	0
COc1cc2c(cc1OC)C(=O)N(Cc1n[nH]c3ccccc13)C2	BCHE	enzyme activity, inhibitor, Ellman	1 µM	-2.7
CN(C)Cc1ccc(-c2nc3ccccc3s2)c(-c2cccc(O)c2)c1	PTGS1	enzyme activity, inhibitor, absorbance	10 µM	30.7
COc1cc2c(cc1OC)C(=O)N(CCc1c[nH]c3ccccc13)C2	BCHE	enzyme activity, inhibitor, Ellman	1 µM	0.7
Cn1cc(-c2cccc(N3CCc4c(sc5c4CC(C)(C)C5)C3=O)c2CO)cc(Nc2ccncn2)c1=O	SRSF protein kinase 2 (SRPK2, Homo sapiens, UniProt P78362)	enzyme activity, inhibitor	1 µM	-3
COCc1c(-c2cc3cc(C)cc(OC)c3s2)c2c(N)ncnn2c1CN1CCNC(=O)C1	AGTR2	ligand displacement, radioligand	10 µM	9
Cc1ccc(-c2nc3ccccc3s2)c(-c2cccc(O)c2)c1	PTGS1	enzyme activity, inhibitor, absorbance	10 µM	11.7
c1ccc(C(NCCNC(c2ccccc2)c2ccccc2)c2ccccc2)cc1	AGTR2	cell-free assay	10 µM	14
Cc1ccc(-c2nc3ccccc3s2)c(-c2ccc(S(N)(=O)=O)cc2)c1	PTGS1	enzyme activity, inhibitor, absorbance	10 µM	9.6
COc1cc2c(cc1OC)C(=O)N(Cc1nccc3ccccc13)C2	BCHE	enzyme activity, inhibitor, Ellman	1 µM	2
C#Cc1n[nH]c2c(-c3cn(C(C)c4ccccn4)c(=O)[nH]c3=O)cc(F)cc12 (stereo not drawn)	Activin receptor type-1B (ACVR1B, Homo sapiens, UniProt P36896)	enzyme activity, inhibitor	1 µM	3.8
Cn1cc(-c2cc(F)cc(N3CCn4c(cc5c4CCCC5)C3=O)c2CO)cc(Nc2ccc(N3CCN(C4COC4)CC3)cn2)c1=O	Serine/threonine-protein kinase MRCK alpha (CDC42BPA, Homo sapiens, UniProt Q5VT25)	enzyme activity, inhibitor	0.1 µM	2
COc1cc2c(cc1OC)C(=O)N(Cc1ccc(F)nc1)C2	BCHE	enzyme activity, inhibitor, Ellman	1 µM	-6.8
CN(C)Cc1ccc(-c2nc3ccccc3s2)c(-c2ccc(O)cc2)c1	PTGS1	enzyme activity, inhibitor, absorbance	10 µM	14.2
COc1ccc(S(=O)(=O)N2CCCCC2)cc1C	AGTR2	ligand displacement, radioligand	10 µM	< 30
